Shown are actives, neighbours in structure and some others; about 2.4% of the full set was active somewhere.
NPY1 pot ag: NPY-Y1 receptor potentiators or agonists, primary screen, cell-based. Neuropeptide Y receptor type 1 (Homo sapiens), P25929. NPY-Y1 expressing cells, potentiator/agonist activation. 220,000 compounds, 0.37% hits. activation, % at 3.6 µM; in the data active means activation above about 33%, passing the limit was not always enough;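 further: cells stimulated with NPY at EC10 then isoproterenol at EC100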
S1P4 agonist: S1P4 receptor agonists, primary screen, cell-based | S1P4-expressing cell line, agonist reporter assay | activation, % at 4.98 µM | 220,000 compounds, 0.35% hits; in the data active means activation above about 11%
S1P4 antag: S1P4 receptor antagonists, primary screen, cell-based; Sphingosine 1-phosphate receptor 4 (Homo sapiens), O95977; S1P4-expressing cells, antagonist mode, reporter read-out; inhibition, % at 4.98 µM; 220,000 compounds, 0.26% hits; AID 1510, 2009; in the data active means inhibition above about 29%
NPY Y1 blocker: NPY-Y1 receptor antagonists, primary screen, cell-based. Neuropeptide Y receptor type 1 (Homo sapiens), P25929. HEK293-CNG Y1 cells, membrane potential fluorescence; NPY at EC95, then isoproterenol. inhibition, % at 3.6 µM. 200,000 compounds, 1% hits;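 active means inhibition above the campaign mean inhibition of all tested compounds plus 3 SD, cut at about 20% in these data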
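Assay system: HEK293 Y1/CNG channel cell line; Doses: single compound dose of 3.6 µM, 0.4% DMSO; Timing: dye 3 h, compound 60 min room temperature, stimulation 45 min; Technique: Membrane-potential fluorescent dye readout; Measure: % inhibition of NPY effect.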
NPY-Y2 antag: NPY-Y2 receptor antagonists, primary screen, cell-based. AID 793, 2007. Neuropeptide Y receptor type 2 (Homo sapiens), P49146. 140,000 compounds, 0.99% hits. NPY-Y2 expressing cells, antagonist mode. inhibition, % at 2.7 µM; in the data active means inhibition above about 17%
Target sequence (P49146 whole entry, looked up): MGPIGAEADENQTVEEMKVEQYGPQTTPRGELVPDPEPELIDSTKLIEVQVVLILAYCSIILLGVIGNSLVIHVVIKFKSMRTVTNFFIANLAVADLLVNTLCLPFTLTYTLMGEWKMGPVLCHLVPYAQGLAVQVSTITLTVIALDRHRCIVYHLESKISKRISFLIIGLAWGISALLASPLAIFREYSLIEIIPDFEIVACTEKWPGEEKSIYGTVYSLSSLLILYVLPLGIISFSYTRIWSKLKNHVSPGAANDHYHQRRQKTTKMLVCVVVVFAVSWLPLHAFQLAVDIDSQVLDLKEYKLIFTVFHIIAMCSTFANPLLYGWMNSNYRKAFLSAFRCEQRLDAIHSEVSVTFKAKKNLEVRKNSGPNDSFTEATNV
NPY-Y2 PAM-ag: NPY-Y2 potentiators or agonists, primary screen, cell-based. Neuropeptide Y receptor type 2 (Homo sapiens), P49146. AID 1359, 2008. activation, % at 3.6 µM. 220,000 compounds, 0.45% hits. cells expressing NPY-Y2, potentiator/agonist read-out; in the data active means activation above about 27%;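 further: cells stimulated with NPY near EC25 plus isoproterenol at EC100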
S1P4 agonist cf: S1P4 receptor agonists, retest, confirmation, cell-based, high throughput | shares compounds with S1P4 agonist | S1P4 agonist cell-based reporter assay | activation, % at 4.98 µM | 740 compounds, 7% hits | AID 1523, 2009; in the data active means activation above about 12%
S1P1 ag: S1P1 receptor agonists, human, counter-screen for S1P4 agonist project, cell-based; activation, % at 4.98 µM; AID 1563, 2009; 740 compounds, 4% hits; shares compounds with S1P4 agonist; S1P1 agonist cell-based assay, activation; in the data active means activation above about 21%
Hits are given with their value; . = inactive; / = not tested or not shown.

SMILES | NPY1 pot ag | S1P4 agonist | S1P4 antag | NPY Y1 blocker | NPY-Y2 antag | NPY-Y2 PAM-ag | S1P4 agonist cf | S1P1 ag
O=[N+]([O-])/C=C/c1c(OCc2ccccc2)ccc2ccccc12 | . | . | . | . | . | . | / | /
CCCN(CCC)S(=O)(=O)c1ccc(N2CCCC2=O)c([N+](=O)[O-])c1 | . | . | . | . | . | . | / | /
N=c1c(C(=O)NCc2ccc(F)cc2)cc2c(=O)n3ccccc3nc2n1CC1CCCO1 (configuration not stated) | . | 13 | . | . | . | . | 14 | .
CN1CCC(OC(c2ccccc2)c2ccccc2)CC1 | . | . | . | . | . | . | / | /
CCOC(=O)c1c(C)[nH]c(C(=O)CN2CCN(CC)CC2)c1C | . | . | . | / | / | . | / | /
Nc1nnc(-c2cc3c(ccc4ccccc43)oc2=O)s1 | . | . | . | . | / | . | / | /
C/C(=N/NC(N)=S)c1cc2ccc(O)cc2oc1=O | . | 39 | . | / | / | . | 18 | .
CCOC(=O)c1c(NC(C)=O)sc2c(O)c(Br)cc(Br)c12 | . | 62 | . | . | . | . | . | .
COCCCNC(=O)c1ccc(Cn2c(=O)[nH]c3ccccc3c2=O)cc1 | . | 12 | . | . | . | . | . | .
Cc1ccccc1OCC(O)CN1CCN(C)CC1 (configuration not stated) | . | . | . | . | / | . | / | /
O=C(/C=C/c1ccc(F)cc1)N1CCN(c2ccccn2)CC1 | . | 16 | . | . | . | . | . | .
O=C(C1CCN(S(=O)(=O)c2cnc[nH]2)CC1)N(CCc1ccccc1)Cc1ccccc1 | . | . | . | . | / | . | / | /
CC(/C=N/NC(=O)c1cc(-c2ccc(C)o2)[nH]n1)=C\c1ccccc1 | . | 17 | . | . | . | . | . | .
Cc1cc(C)nc(SCc2nnc(SCC(=O)O)n2-c2ccccc2)n1 | . | 14 | . | . | / | . | . | .
NC(=S)c1cc2ccc(O)cc2oc1=O | . | 67 | . | . | . | . | 17 | .
O=C1Nc2cc(Cl)c(Cl)cc2N(O)N1c1ccc(Cl)cc1 | . | . | . | . | . | . | / | /
COc1ccc(C(=O)OCCc2ccc(O)cc2)cc1 | . | . | . | . | . | . | / | /
Cc1cc(C)c(S(=O)(=O)NCCc2ccccc2)c(C)c1 | . | 21 | . | . | / | . | . | .
N#CCSc1nnc(N)s1 | . | . | . | . | . | . | / | /
CN(C1CCCCC1)S(=O)(=O)c1ccc(C(=O)O)cc1 | . | . | . | . | . | . | / | /
Cc1nc2ccccn2c1C(=O)NN=C1CCCC1 | . | . | . | . | / | . | / | /
CCCCn1c(N)c(NCCC)c(=O)[nH]c1=O | . | . | . | . | . | . | / | /
Cn1c(/C=N/Nc2nc3ccccc3[nH]2)nc2ccccc21 | . | . | . | . | / | . | / | /
COc1cccc(NC(=O)CN(c2cccc(C(F)(F)F)c2)S(C)(=O)=O)c1 | . | 12 | . | . | . | . | . | .
Cc1cc(=S)cc(C)n1CCO | . | 11 | . | . | . | . | . | .
SMILES | NPY1 pot ag | S1P4 agonist | S1P4 antag | NPY Y1 blocker | NPY-Y2 antag | NPY-Y2 PAM-ag | S1P4 agonist cf | S1P1 ag
Cc1cc(C)cc(-n2c(N)c(C(=O)Nc3c(C)n(C)n(-c4ccccc4)c3=O)c3nc4ccccc4nc32)c1 | . | . | . | . | . | . | / | /
COc1cccc(NC(=O)CSc2nnc(Cc3cccs3)n2-c2ccc(C)cc2)c1 | . | 13 | . | . | . | . | . | .
CC(C)Cc1nnc(NC(=O)CCC(=O)N2CCN(S(=O)(=O)c3ccccc3)CC2)s1 | . | . | . | . | . | . | / | /
CN(C)c1ccc(C2(O)C(=O)c3ccccc3C2=O)cc1 | . | . | . | . | . | . | / | /
COCCCNC(=O)c1ccc(Cn2c(=O)c3ccccc3n(Cc3ccccc3C#N)c2=O)cc1 | . | 58 | . | . | . | . | . | .
Cc1cc(C)nc(/N=C(\N)Nc2cccc([N+](=O)[O-])c2)n1 | . | 12 | . | . | . | . | . | .
CCOC(=O)c1c(NC(=O)COC(=O)c2cc(OC)c(OC)cc2[N+](=O)[O-])sc(C)c1C | . | 17 | . | . | . | . | . | .
O=C(CN1C(=O)CSc2ccc(S(=O)(=O)N3CCOCC3)cc21)NCCCN1CCOCC1 | . | 17 | . | . | / | . | . | .
COc1ccc(C(=O)NCC2(c3ccccc3)CCOCC2)cc1 | . | . | . | / | / | . | / | /
COc1cc(C(=O)NCc2ccncc2)cc(OC)c1OC | . | 14 | . | . | / | . | . | .
COc1ccc(C2c3cc(OC)c(OC)cc3CCN2C2CC(=O)N(c3ccccc3)C2=O)cc1OC (configuration not stated) | . | 18 | . | . | . | . | . | .
COCCCn1c(=N)c(C(=O)NCC2CCCO2)cc2c(=O)n3ccccc3nc21 (configuration not stated) | . | 12 | . | . | . | . | . | .
CC1CC(NC(=O)CCn2c(=O)oc3ccccc32)CC(C)(C)C1 (configuration not stated) | . | 12 | . | . | . | . | . | .
O=C(Nc1nnc(C2=COCCO2)o1)c1ccc(Cl)cc1 | . | . | . | . | . | . | / | /
CN(C)c1nc(NCc2ccccc2)nc(SCC(=O)Nc2ccccc2)n1 | . | . | . | . | . | . | / | /
Cc1[nH]nc(N=CC2=C(O)CC(C)(C)CC2=O)c1-c1ccccc1 | . | . | . | . | . | . | / | /
O=C(NC(=O)c1ccccc1)OCC(F)(F)F | . | . | . | . | . | . | / | /
CCOC(=O)c1sc(NC(=O)CSc2nnnn2-c2ccc(C)cc2)c(C(=O)OCC)c1C | . | . | . | . | . | . | / | /
COc1cccc(CNc2ccc(F)c(Cl)c2)c1OC | . | . | . | . | . | . | / | /
Cc1ccc(/C=N/NC(=O)c2cccnc2)s1 | . | 13 | . | / | / | . | . | .
COc1ccccc1NC(=O)c1ccccc1C(=O)O | . | . | . | . | / | . | / | /
Cc1cccc2sc(N(CCCN(C)C)C(=O)CCc3ccccc3)nc12 | . | . | . | . | . | . | / | /
